Source: ChEMBL document CHEMBL5303300, “EUbOPEN Chemogenomics Library - Multiplex” (2023)
Values joined by “and” are separate entries in the source; they are usually repeats but may differ in a detail not shown here. Identical values can stand only once.

System: U2OS
Assay: Multiplex assay against U2OS
Type: toxicity, cell-based
Conditions: human, number of replicates 2
Procedure, shortened: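 Imaging took place on a CQ1 microscope at 37°C and 5% CO2 once compound had been added to live cells stained at seeding with Hoechst33342, BioTracker Green Microtubule Cytoskeleton Dye, MitoTracker Red and Annexin V Alexa Fluor 680. CellPathfinder machine-learning gating classed cells as Hoechst high-intensity objects or normal cells, classed normal cells as having healthy, pyknosed or fragmented nuclei, and classed pyknosed cells as mitotic or apoptotic. Tubulin, mitochondrial-mass and membrane-permeability phenotypes are per cents of the healthy-nucleus cells.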

[1] = 12 h, 1 µM, compound concentration 1 uM
[2] = 12 h, 10 µM, compound concentration 10 uM
[3] = 24 h, 1 µM, compound concentration 1 uM
[4] = 24 h, 10 µM, compound concentration 10 uM
[5] = 48 h, 1 µM, compound concentration 1 uM
[6] = 48 h, 10 µM, compound concentration 10 uM

NCC1CCC(CNc2nc(NCc3ccccc3OC(F)(F)F)ncc2[N+](=O)[O-])CC1 (centres undefined)
Population Apoptotic (%) [1]: 50% and 43%
Population Fragmented Nuclei (%) [1]: 5% and 1%
Population Healthy Nuclei (%) [1]: 74% and 87%
Population Hoechst High Intensity Objects (%) [1]: 0%
Population Membrane Permeable-Phenotype (%) [1]: 7%
Population Mitochondria Different-Phenotype (%) [1]: 7% and 18%
Population Mitotic Cells (%) [1]: 50% and 56%
Population Normal (%) [1]: 100% and 99%
Population Pyknosed Nuclei (%) [1]: 19% and 11%
Population Tubulin-Different-Phenotype (%) [1]: 31% and 29%
Population Apoptotic (%) [2]: 68% and 67%
Population Fragmented Nuclei (%) [2]: 24% and 19%
Population Healthy Nuclei (%) [2]: 36% and 61%
Population Hoechst High Intensity Objects (%) [2]: 0%
Population Membrane Permeable-Phenotype (%) [2]: 53% and 34%
Population Mitochondria Different-Phenotype (%) [2]: 73% and 64%
Population Mitotic Cells (%) [2]: 31% and 32%
Population Normal (%) [2]: 100%
Population Pyknosed Nuclei (%) [2]: 39% and 19%
Population Tubulin-Different-Phenotype (%) [2]: 93% and 76%
Population Apoptotic (%) [3]: 60%
Population Fragmented Nuclei (%) [3]: 1% and 0%
Population Healthy Nuclei (%) [3]: 81% and 85%
Population Hoechst High Intensity Objects (%) [3]: 0%
Population Membrane Permeable-Phenotype (%) [3]: 4% and 5%
Population Mitochondria Different-Phenotype (%) [3]: 0% and 22%
Population Mitotic Cells (%) [3]: 40% and 39%
Population Normal (%) [3]: 100%
Population Pyknosed Nuclei (%) [3]: 16% and 13%
Population Tubulin-Different-Phenotype (%) [3]: 20% and 30%
Population Apoptotic (%) [4]: 100% and 80%
Population Fragmented Nuclei (%) [4]: 28% and 21%
Population Healthy Nuclei (%) [4]: 31% and 59%
Population Hoechst High Intensity Objects (%) [4]: 0%
Population Membrane Permeable-Phenotype (%) [4]: 63% and 43%
Population Mitochondria Different-Phenotype (%) [4]: 36% and 55%
Population Mitotic Cells (%) [4]: 0% and 19%
Population Normal (%) [4]: 100%
Population Pyknosed Nuclei (%) [4]: 40% and 19%
Population Tubulin-Different-Phenotype (%) [4]: 90% and 81%
Population Apoptotic (%) [5]: 76% and 78%
Population Fragmented Nuclei (%) [5]: 6% and 1%
Population Healthy Nuclei (%) [5]: 71% and 88%
Population Hoechst High Intensity Objects (%) [5]: 0%
Population Membrane Permeable-Phenotype (%) [5]: 7% and 2%
Population Mitochondria Different-Phenotype (%) [5]: 3% and 10%
Population Mitotic Cells (%) [5]: 23% and 21%
Population Normal (%) [5]: 100%
Population Pyknosed Nuclei (%) [5]: 21% and 9%
Population Tubulin-Different-Phenotype (%) [5]: 19% and 34%
Population Apoptotic (%) [6]: 100% and 91%
Population Fragmented Nuclei (%) [6]: 24% and 21%
Population Healthy Nuclei (%) [6]: 24% and 54%
Population Hoechst High Intensity Objects (%) [6]: 0%
Population Membrane Permeable-Phenotype (%) [6]: 100% and 72%
Population Mitochondria Different-Phenotype (%) [6]: 75% and 46%
Population Mitotic Cells (%) [6]: 0% and 8%
Population Normal (%) [6]: 100%
Population Pyknosed Nuclei (%) [6]: 51% and 23%
Population Tubulin-Different-Phenotype (%) [6]: 100% and 86%

COc1cc(C(=O)NC2CCN(C)CC2)ccc1Nc1ncc(C(F)(F)F)c(NCc2ccc(C)cc2N(C)S(C)(=O)=O)n1.O=CO.O=CO
Population Apoptotic (%) [1]: 50% and 69%
Population Fragmented Nuclei (%) [1]: 6% and 5%
Population Healthy Nuclei (%) [1]: 81% and 80%
Population Hoechst High Intensity Objects (%) [1]: 0%
Population Membrane Permeable-Phenotype (%) [1]: 7% and 20%
Population Mitotic Cells (%) [1]: 50% and 30%
Population Normal (%) [1]: 100%
Population Pyknosed Nuclei (%) [1]: 12% and 14%
Population Tubulin-Different-Phenotype (%) [1]: 38% and 40%
Population Apoptotic (%) [2]: 66% and 81%
Population Healthy Nuclei (%) [2]: 25%
Population Hoechst High Intensity Objects (%) [2]: 1% and 3%
Population Membrane Permeable-Phenotype (%) [2]: 38% and 48%
Population Mitochondria Different-Phenotype (%) [2]: 84% and 69%
Population Mitotic Cells (%) [2]: 33% and 18%
Population Normal (%) [2]: 98% and 96%
Population Pyknosed Nuclei (%) [2]: 47% and 66%
Population Tubulin-Different-Phenotype (%) [2]: 100% and 96%
Population Apoptotic (%) [3]: 42% and 74%
Population Fragmented Nuclei (%) [3]: 4% and 5%
Population Healthy Nuclei (%) [3]: 74% and 79%
Population Hoechst High Intensity Objects (%) [3]: 0%
Population Membrane Permeable-Phenotype (%) [3]: 4% and 8%
Population Mitochondria Different-Phenotype (%) [3]: 30% and 36%
Population Mitotic Cells (%) [3]: 57% and 25%
Population Normal (%) [3]: 100%
Population Pyknosed Nuclei (%) [3]: 21% and 15%
Population Tubulin-Different-Phenotype (%) [3]: 26% and 35%
Population Apoptotic (%) [4]: 96% and 93%
Population Healthy Nuclei (%) [4]: 6% and 7%
Population Hoechst High Intensity Objects (%) [4]: 3% and 5%
Population Membrane Permeable-Phenotype (%) [4]: 75% and 80%
Population Mitochondria Different-Phenotype (%) [4]: 100% and 86%
Population Mitotic Cells (%) [4]: 4% and 6%
Population Normal (%) [4]: 96% and 94%
Population Pyknosed Nuclei (%) [4]: 43% and 78%
Population Tubulin-Different-Phenotype (%) [4]: 100% and 93%
Population Apoptotic (%) [5]: 64% and 83%
Population Fragmented Nuclei (%) [5]: 12% and 4%
Population Healthy Nuclei (%) [5]: 50% and 68%
Population Hoechst High Intensity Objects (%) [5]: 1% and 0%
Population Membrane Permeable-Phenotype (%) [5]: 6% and 7%
Population Mitochondria Different-Phenotype (%) [5]: 20% and 28%
Population Mitotic Cells (%) [5]: 35% and 16%
Population Normal (%) [5]: 98% and 99%
Population Pyknosed Nuclei (%) [5]: 37% and 26%
Population Tubulin-Different-Phenotype (%) [5]: 24% and 46%
Population Apoptotic (%) [6]: 92%
Population Healthy Nuclei (%) [6]: 5% and 9%
Population Hoechst High Intensity Objects (%) [6]: 0% and 3%
Population Membrane Permeable-Phenotype (%) [6]: 100% and 73%
Population Mitochondria Different-Phenotype (%) [6]: 66% and 73%
Population Mitotic Cells (%) [6]: 7%
Population Normal (%) [6]: 100% and 96%
Population Pyknosed Nuclei (%) [6]: 49% and 76%
Population Tubulin-Different-Phenotype (%) [6]: 100%

CN1CCCN(C(=O)c2cccc(-c3ccc(/C=C4/C(=O)Nc5ccc(Cl)cc54)o3)c2)CC1
Population Apoptotic (%) [1]: 64% and 66%
Population Fragmented Nuclei (%) [1]: 9% and 10%
Population Healthy Nuclei (%) [1]: 77% and 81%
Population Hoechst High Intensity Objects (%) [1]: 0%
Population Membrane Permeable-Phenotype (%) [1]: 0%
Population Mitochondria Different-Phenotype (%) [1]: 6% and 0%
Population Mitotic Cells (%) [1]: 35% and 33%
Population Normal (%) [1]: 100%
Population Pyknosed Nuclei (%) [1]: 13% and 8%
Population Tubulin-Different-Phenotype (%) [1]: 70% and 43%
Population Apoptotic (%) [2]: 91% and 64%
Population Healthy Nuclei (%) [2]: 18% and 30%
Population Hoechst High Intensity Objects (%) [2]: 0% and 10%
Population Normal (%) [2]: 99% and 89%
Population Pyknosed Nuclei (%) [2]: 68% and 26%
Population Tubulin-Different-Phenotype (%) [2]: 100% and 56%
Total Cell Count [2]: 142 and 58
Population Apoptotic (%) [3]: 62% and 87%
Population Fragmented Nuclei (%) [3]: 7% and 8%
Population Healthy Nuclei (%) [3]: 73%
Population Hoechst High Intensity Objects (%) [3]: 0%
Population Membrane Permeable-Phenotype (%) [3]: 6% and 2%
Population Mitochondria Different-Phenotype (%) [3]: 3% and 5%
Population Normal (%) [3]: 100%
Population Pyknosed Nuclei (%) [3]: 19% and 18%
Population Tubulin-Different-Phenotype (%) [3]: 53% and 72%
Population Apoptotic (%) [4]: 95% and 57%
Population Hoechst High Intensity Objects (%) [4]: 0% and 15%
Population Normal (%) [4]: 99% and 85%
Population Pyknosed Nuclei (%) [4]: 89% and 41%
Population Tubulin-Different-Phenotype (%) [4]: 100% and 72%
Total Cell Count [4]: 136 and 60
Population Apoptotic (%) [5]: 77% and 90%
Population Fragmented Nuclei (%) [5]: 10%
Population Healthy Nuclei (%) [5]: 65% and 61%
Population Hoechst High Intensity Objects (%) [5]: 0%
Population Membrane Permeable-Phenotype (%) [5]: 8% and 4%
Population Mitochondria Different-Phenotype (%) [5]: 0% and 1%
Population Mitotic Cells (%) [5]: 22% and 10%
Population Normal (%) [5]: 100%
Population Pyknosed Nuclei (%) [5]: 23% and 28%
Population Tubulin-Different-Phenotype (%) [5]: 52% and 80%
Total Cell Count [5]: 38 and 106
Population Apoptotic (%) [6]: 96% and 62%
Population Healthy Nuclei (%) [6]: 22% and 27%
Population Hoechst High Intensity Objects (%) [6]: 0% and 14%
Population Normal (%) [6]: 100% and 85%
Population Pyknosed Nuclei (%) [6]: 73% and 29%
Population Tubulin-Different-Phenotype (%) [6]: 92% and 86%
Total Cell Count [6]: 127 and 64

OC(c1ccc(-c2ccc(CN3CCN(Cc4ccncc4)CC3)cc2)c(F)c1)(C(F)(F)F)C(F)(F)F
Population Hoechst High Intensity Objects (%) [1]: 0%
Population Mitochondria Different-Phenotype (%) [1]: 0% and 1%
Population Normal (%) [1]: 100%
Population Pyknosed Nuclei (%) [1]: 14% and 9%
Population Tubulin-Different-Phenotype (%) [1]: 100% and 87%
Population Apoptotic (%) [2]: 50% and 40%
Population Healthy Nuclei (%) [2]: 80% and 50%
Population Hoechst High Intensity Objects (%) [2]: 0%
Population Mitochondria Different-Phenotype (%) [2]: 3% and 0%
Population Mitotic Cells (%) [2]: 50% and 60%
Population Normal (%) [2]: 100%
Population Pyknosed Nuclei (%) [2]: 15% and 17%
Population Hoechst High Intensity Objects (%) [3]: 0%
Population Membrane Permeable-Phenotype (%) [3]: 0%
Population Mitochondria Different-Phenotype (%) [3]: 0%
Population Mitotic Cells (%) [3]: 100% and 42%
Population Normal (%) [3]: 100% and 99%
Population Pyknosed Nuclei (%) [3]: 20% and 9%
Population Apoptotic (%) [4]: 53% and 57%
Population Healthy Nuclei (%) [4]: 79% and 54%
Population Hoechst High Intensity Objects (%) [4]: 0%
Population Mitochondria Different-Phenotype (%) [4]: 2% and 0%
Population Mitotic Cells (%) [4]: 46% and 42%
Population Normal (%) [4]: 99% and 100%
Population Pyknosed Nuclei (%) [4]: 14% and 18%
Population Tubulin-Different-Phenotype (%) [4]: 50% and 25%
Population Hoechst High Intensity Objects (%) [5]: 0%
Population Membrane Permeable-Phenotype (%) [5]: 0% and 1%
Population Mitochondria Different-Phenotype (%) [5]: 0%
Population Normal (%) [5]: 100%
Population Pyknosed Nuclei (%) [5]: 0% and 5%
Population Apoptotic (%) [6]: 54% and 58%
Population Healthy Nuclei (%) [6]: 84% and 56%
Population Hoechst High Intensity Objects (%) [6]: 0% and 1%
Population Membrane Permeable-Phenotype (%) [6]: 3% and 10%
Population Mitochondria Different-Phenotype (%) [6]: 2% and 3%
Population Mitotic Cells (%) [6]: 45% and 41%
Population Normal (%) [6]: 100% and 98%
Population Pyknosed Nuclei (%) [6]: 11% and 23%

CS(=O)(=O)c1ccc(C(=O)Nc2cccc(COc3ccc(Br)cc3CN[C@H]3CCC[C@@H]3O)c2)c(Cl)c1.O=CO
Population Apoptotic (%) [1]: 50% and 70%
Population Healthy Nuclei (%) [1]: 78% and 79%
Population Hoechst High Intensity Objects (%) [1]: 0%
Population Normal (%) [1]: 100%
Population Apoptotic (%) [2]: 59% and 100%
Population Healthy Nuclei (%) [2]: 70% and 80%
Population Hoechst High Intensity Objects (%) [2]: 0%
Population Normal (%) [2]: 99% and 100%
Population Apoptotic (%) [3]: 87% and 73%
Population Healthy Nuclei (%) [3]: 71% and 82%
Population Hoechst High Intensity Objects (%) [3]: 0%
Population Normal (%) [3]: 100%
Population Apoptotic (%) [4]: 88% and 79%
Population Healthy Nuclei (%) [4]: 47% and 63%
Population Hoechst High Intensity Objects (%) [4]: 0%
Population Normal (%) [4]: 100% and 99%
Population Apoptotic (%) [5]: 44% and 86%
Population Healthy Nuclei (%) [5]: 80% and 83%
Population Hoechst High Intensity Objects (%) [5]: 0%
Population Normal (%) [5]: 100%
Population Apoptotic (%) [6]: 92%
Population Healthy Nuclei (%) [6]: 50% and 57%
Population Hoechst High Intensity Objects (%) [6]: 1% and 0%
Population Normal (%) [6]: 98% and 100%
